Laboratory results from ChEMBL document CHEMBL1146597, “Synthesis, in vitro affinity, and efficacy of a bis 8-ethynyl-4H-imidazo[1,5a]- [1,4]benzodiazepine analogue, the first bivalent alpha5 subtype selective BzR/GABA(A) antagonist” (J Med Chem, 2003).

Experiments:
[1] = target: GABA A receptor alpha-4/beta-3/gamma-2 (Homo sapiens, UniProt P18507+P28472+P48169); assay: In vitro binding affinity for human GABA-A receptor alpha-4-beta-3-gamma-2 subunits expressed in L(tk-) cell membranes
Method in brief: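 Radioligand displacement on Ltk cell membranes expressing human α4β3γ2 receptors, with 8 nM [3H]Ro15-4513 as radioligand. Ki is the mean of two determinations that differed by less than 10%.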

[2] = In vitro binding affinity for human GABA-A receptor alpha-3-beta-3-gamma-2 subunits expressed in L(tk-) cell membranes
Method in brief: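 Radioligand displacement on Ltk cell membranes expressing human α3β3γ2 receptors, with 1.8 nM [3H]Ro15-1788 as radioligand. Ki is the mean of two determinations that differed by less than 10%.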

[3] = target: T1, GABA-A receptor; alpha-1/beta-3/gamma-2 (Homo sapiens, UniProt P14867+P18507+P28472); assay: In vitro binding affinity for human GABA-A receptor alpha-1-beta-3-gamma-2 subunits expressed in L(tk-) cell membranes
T1 sequence (P14867 whole entry): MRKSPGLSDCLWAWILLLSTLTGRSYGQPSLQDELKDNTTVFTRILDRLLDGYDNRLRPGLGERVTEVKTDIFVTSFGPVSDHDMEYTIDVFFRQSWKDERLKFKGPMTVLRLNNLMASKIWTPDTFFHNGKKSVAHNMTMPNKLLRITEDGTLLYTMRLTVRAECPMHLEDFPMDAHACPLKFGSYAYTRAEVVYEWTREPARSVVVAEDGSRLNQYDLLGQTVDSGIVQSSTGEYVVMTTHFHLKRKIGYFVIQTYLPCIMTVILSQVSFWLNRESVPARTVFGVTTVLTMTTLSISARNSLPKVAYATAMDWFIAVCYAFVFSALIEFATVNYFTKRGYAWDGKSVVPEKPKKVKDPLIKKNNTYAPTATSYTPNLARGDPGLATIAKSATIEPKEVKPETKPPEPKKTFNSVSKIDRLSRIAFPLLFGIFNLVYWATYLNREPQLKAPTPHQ
T1 sequence (P18507 whole entry): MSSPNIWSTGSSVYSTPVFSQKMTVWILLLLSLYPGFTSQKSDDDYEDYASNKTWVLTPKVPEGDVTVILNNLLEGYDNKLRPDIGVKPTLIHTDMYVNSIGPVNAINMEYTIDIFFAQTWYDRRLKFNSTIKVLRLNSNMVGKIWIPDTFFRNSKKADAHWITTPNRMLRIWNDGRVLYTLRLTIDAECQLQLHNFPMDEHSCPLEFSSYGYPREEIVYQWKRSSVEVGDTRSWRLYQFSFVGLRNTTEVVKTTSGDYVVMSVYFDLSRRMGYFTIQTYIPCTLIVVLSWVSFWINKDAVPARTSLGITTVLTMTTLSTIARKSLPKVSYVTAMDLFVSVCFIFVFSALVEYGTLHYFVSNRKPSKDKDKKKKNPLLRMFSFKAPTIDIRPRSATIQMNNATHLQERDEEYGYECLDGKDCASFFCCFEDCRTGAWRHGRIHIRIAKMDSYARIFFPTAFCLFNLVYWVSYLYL
T1 sequence (P28472 whole entry): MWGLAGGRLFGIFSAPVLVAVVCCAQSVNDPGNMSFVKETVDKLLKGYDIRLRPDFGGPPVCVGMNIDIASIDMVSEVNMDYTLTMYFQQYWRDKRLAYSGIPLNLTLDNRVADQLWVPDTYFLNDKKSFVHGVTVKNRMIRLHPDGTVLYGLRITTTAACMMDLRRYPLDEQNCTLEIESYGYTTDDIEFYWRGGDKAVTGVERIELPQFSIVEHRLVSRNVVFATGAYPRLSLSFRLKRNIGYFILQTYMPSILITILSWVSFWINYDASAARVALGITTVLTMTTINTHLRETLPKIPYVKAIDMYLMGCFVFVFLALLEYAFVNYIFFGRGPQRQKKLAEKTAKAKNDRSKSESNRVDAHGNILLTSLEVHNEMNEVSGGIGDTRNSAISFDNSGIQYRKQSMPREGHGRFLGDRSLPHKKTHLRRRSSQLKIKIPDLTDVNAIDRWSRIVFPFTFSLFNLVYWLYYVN
Method in brief: (§1)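 Radioligand displacement on membranes of […] cells expressing human αβ3γ2 receptors, using 1.8 nM [³H]Ro15-1788. Ki taken as the mean of two determinations that differed by less than 10%.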

[4] = target: T2, GABA-A receptor; alpha-5/beta-3/gamma-2 (Homo sapiens, UniProt P18507+P28472+P31644); assay: In vitro binding affinity for human GABA-A receptor alpha-5-beta-3-gamma-2 subunits expressed in L(tk-) cell membranes; method in brief: as §1
T2 sequence (P18507 whole entry): T1 sequence (P18507 whole entry)
T2 sequence (P28472 whole entry): T1 sequence (P28472 whole entry)
T2 sequence (P31644 whole entry): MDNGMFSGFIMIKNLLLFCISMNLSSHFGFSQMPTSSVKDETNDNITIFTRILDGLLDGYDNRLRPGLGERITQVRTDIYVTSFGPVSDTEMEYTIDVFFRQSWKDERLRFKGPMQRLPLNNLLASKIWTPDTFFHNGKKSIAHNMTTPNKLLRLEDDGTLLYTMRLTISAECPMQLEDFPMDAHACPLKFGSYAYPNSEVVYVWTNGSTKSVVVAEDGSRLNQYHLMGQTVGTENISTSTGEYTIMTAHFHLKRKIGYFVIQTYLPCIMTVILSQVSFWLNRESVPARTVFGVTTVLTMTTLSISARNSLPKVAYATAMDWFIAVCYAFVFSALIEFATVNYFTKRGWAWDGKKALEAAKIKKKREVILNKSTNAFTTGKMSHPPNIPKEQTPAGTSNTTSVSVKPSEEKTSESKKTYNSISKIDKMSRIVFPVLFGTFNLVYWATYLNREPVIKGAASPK

[5] = target: T3, GABA-A receptor; alpha-2/beta-3/gamma-2 (Homo sapiens, UniProt P18507+P28472+P47869); assay: In vitro binding affinity for human GABA-A receptor alpha-2-beta-3-gamma-2 subunits expressed in L(tk-) cell membranes; method in brief: as §1
T3 sequence (P18507 whole entry): T1 sequence (P18507 whole entry)
T3 sequence (P28472 whole entry): T1 sequence (P28472 whole entry)
T3 sequence (P47869 whole entry): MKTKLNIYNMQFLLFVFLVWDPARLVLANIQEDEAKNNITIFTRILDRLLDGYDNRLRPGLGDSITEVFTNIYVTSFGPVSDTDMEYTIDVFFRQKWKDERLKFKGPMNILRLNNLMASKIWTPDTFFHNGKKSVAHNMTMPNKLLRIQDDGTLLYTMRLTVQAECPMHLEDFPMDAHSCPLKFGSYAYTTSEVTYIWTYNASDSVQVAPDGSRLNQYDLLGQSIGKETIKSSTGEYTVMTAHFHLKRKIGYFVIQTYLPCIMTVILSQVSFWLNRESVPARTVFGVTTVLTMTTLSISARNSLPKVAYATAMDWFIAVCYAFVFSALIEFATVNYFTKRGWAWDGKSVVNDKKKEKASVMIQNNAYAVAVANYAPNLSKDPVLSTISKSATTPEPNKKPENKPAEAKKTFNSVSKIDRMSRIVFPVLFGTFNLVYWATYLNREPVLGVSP

[6] = target: GABA-A receptor; alpha-6/beta-3/gamma-2 (Homo sapiens, UniProt P18507+P28472+Q16445); assay: In vitro binding affinity for human GABA-A receptor alpha-6-beta-3-gamma-2 subunits expressed in L(tk-) cell membranes
GABA-A receptor; alpha-6/beta-3/gamma-2, sequence (Q16445 whole entry, one chain of several): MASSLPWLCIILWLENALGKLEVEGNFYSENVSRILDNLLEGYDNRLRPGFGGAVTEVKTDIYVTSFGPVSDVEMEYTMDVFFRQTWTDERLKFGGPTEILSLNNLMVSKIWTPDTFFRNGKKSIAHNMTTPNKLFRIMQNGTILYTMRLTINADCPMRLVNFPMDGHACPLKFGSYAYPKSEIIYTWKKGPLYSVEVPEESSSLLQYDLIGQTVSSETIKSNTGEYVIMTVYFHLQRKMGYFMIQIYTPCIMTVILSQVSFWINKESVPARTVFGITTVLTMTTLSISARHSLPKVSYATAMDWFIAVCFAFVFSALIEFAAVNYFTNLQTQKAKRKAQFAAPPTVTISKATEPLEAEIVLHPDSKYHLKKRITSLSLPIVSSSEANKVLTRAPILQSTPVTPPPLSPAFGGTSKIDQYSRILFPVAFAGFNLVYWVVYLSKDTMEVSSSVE

GABA A receptor alpha-4/beta-3/gamma-2, sequence (P48169 whole entry, one chain of several): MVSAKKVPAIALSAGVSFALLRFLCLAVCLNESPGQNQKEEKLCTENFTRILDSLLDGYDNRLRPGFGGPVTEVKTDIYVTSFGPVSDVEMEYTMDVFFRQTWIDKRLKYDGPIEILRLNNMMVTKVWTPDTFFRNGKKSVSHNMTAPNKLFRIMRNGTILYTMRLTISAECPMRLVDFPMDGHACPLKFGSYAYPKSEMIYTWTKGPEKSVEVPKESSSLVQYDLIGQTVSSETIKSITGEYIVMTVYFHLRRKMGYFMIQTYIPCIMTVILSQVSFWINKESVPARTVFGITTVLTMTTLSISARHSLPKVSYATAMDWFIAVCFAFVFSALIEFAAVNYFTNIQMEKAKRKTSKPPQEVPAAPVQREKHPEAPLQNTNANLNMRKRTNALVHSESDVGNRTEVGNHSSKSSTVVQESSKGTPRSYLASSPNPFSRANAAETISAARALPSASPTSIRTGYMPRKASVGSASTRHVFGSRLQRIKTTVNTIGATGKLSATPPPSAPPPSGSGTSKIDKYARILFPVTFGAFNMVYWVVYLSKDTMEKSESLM

| Ki [4] | Ki [5] | Ki [6] | Compound | Ki [1] | Ki [2] | Ki [3] |
| --- | --- | --- | --- | --- | --- | --- |
| – | – | – | CN1Cc2c(C(=O)OC(C)(C)C)ncn2-c2ccc(C#C[Si](C)(C)C)cc2C1=O | 7.8 nM | 255 nM | – |
| – | – | – | C#Cc1ccc2c(c1)C(=O)N(C)Cc1c(C(=O)OCC)ncn1-2 | 53 nM | 25.8 nM | – |
| – | – | – | CCOC(=O)c1ncn2c1[C@@H]1CCCN1C(=O)c1cc(OC)ccc1-2 | – | 24.5 nM | – |
| – | – | – | CCOC(=O)c1ncn2c1CN(C)C(=O)c1cc(N=[N+]=[N-])ccc1-2 [Ro-154513] | – | 25 nM | 33 nM |
| 15 nM | > 1000 nM | > 2000 nM | C#Cc1ccc2c(c1)C(=O)N(C)Cc1c(C(=O)OCCCOC(=O)c3ncn4c3CN(C)C(=O)c3cc(C#C)ccc3-4)ncn1-2 | 1550 nM | 858 nM | > 1000 nM |
| – | – | – | CCOC(=O)c1ncn2c1CN(C)C(=O)c1cc(C#C[Si](C)(C)C)ccc1-2 | – | 198 nM | – |
| – | – | – | C#Cc1ccc2c(c1)C(=O)N(C)Cc1c(C(=O)OC(C)(C)C)ncn1-2 | – | 18.7 nM | – |
